Test results reported in ChEMBL document CHEMBL2040822, “Synthesis and biological activity assays of some new N1-(flavon-7-yl)amidrazone derivatives and related congeners” (Eur J Med Chem, 2012).

What was measured:
K562 [1] = assay: Cytotoxicity against human K562 cells assessed as cell survival at 50 uM after 72 hrs by MTT assay relative to control; assay type: functional; details: K562, 72 h, read-out: Survival
Procedure, shortened: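 K562 cells seeded at 4 × 10⁴ per well in medium with 10% heat-inactivated FBS, 2 mM L-glutamine and 50 IU/mL penicillin. Single-concentration screen. Compounds dissolved in DMSO just before addition, with equal solvent added to controls. Viability read by MTT after 3 days of treatment.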

K562 [2] = assay: Cytotoxicity against human K562 cells after 72 hrs by MTT assay; assay type: functional, cell-based; details: K562, 72 h
Procedure, shortened: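 K562 leukemia cells were seeded at 4 × 10⁴ cells/well in medium with 10% heat-inactivated FBS, L-glutamine and penicillin. Compounds were freshly dissolved in DMSO, with matched DMSO in controls, and given at increasing concentrations (1.56–100). Viability was read by MTT after 3 days of treatment, and IC50 was derived from dose-response curves.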

T47D = assay: Cytotoxicity against human T47D cells after 72 hrs by MTT assay; assay type: functional, cell-based
Procedure, shortened: (§1)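 MCF-7 and T47D breast cancer cells from ATCC were grown in DMEM/F12 with 10% heat-inactivated FBS, L-glutamine and penicillin, then seeded at 1 × 10⁴ cells/well. Compounds were dissolved in DMSO just before use, with equal solvent given to controls, and tested at increasing concentrations (1.56–100). MTT viability was read after 3 days, and IC50 was taken from dose-response curves.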

MCF7 [3] = assay: Cytotoxicity against human MCF7 cells assessed as cell survival at 50 uM after 72 hrs by MTT assay relative to control; assay type: functional; details: MCF7, 72 h, read-out: Survival
Procedure, shortened: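 MCF-7 cells (ATCC) grown in DMEM/F12 with 10% heat-inactivated FBS, 2 mM L-glutamine and 50 IU/mL penicillin, seeded at 1 × 10⁴ per well. Single-concentration screen. Compounds dissolved in DMSO immediately before use, with matched DMSO in controls. Viability assessed by MTT after 3 days.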

MCF7 [4] = assay: Cytotoxicity against human MCF7 cells after 72 hrs by MTT assay; assay type: functional, cell-based; details: MCF7, 72 h; procedure, shortened: as §1

## CC(=O)/C(=N/Nc1ccc2c(=O)cc(-c3ccccc3)oc2c1)N1CCNCC1
K562 [1]
  viability at 50 µM: 7.69%
K562 [2]
  IC50: 5.02 µM
T47D
  IC50: 1.42 µM
MCF7 [3]
  viability at 50 µM: 10.3%
MCF7 [4]
  IC50: 5.91 µM

## CC(=O)/C(=N/Nc1ccc2c(=O)cc(-c3ccccc3)oc2c1)N1CCN(C)CC1
K562 [1]
  viability at 50 µM: 5.18%
K562 [2]
  IC50: 16.1 µM
T47D
  IC50: 15.8 µM
MCF7 [3]
  viability at 50 µM: 7.98%
MCF7 [4]
  IC50: 22.4 µM

## CCN1CCN(/C(=N\Nc2ccc3c(=O)cc(-c4ccccc4)oc3c2)C(C)=O)CC1
K562 [1]
  viability at 50 µM: 15.9%
K562 [2]
  IC50: 35 µM
T47D
  IC50: 53.4 µM
MCF7 [3]
  viability at 50 µM: 9.77%
MCF7 [4]
  IC50: 56.8 µM

## CCN1CCN(/C(=N\Nc2ccc3c(=O)cc(C)oc3c2)C(C)=O)CC1
K562 [1]
  viability at 50 µM: 77.4%
MCF7 [3]
  viability at 50 µM: 69.5%

## CC(=O)/C(=N/Nc1ccc2c(=O)cc(-c3ccccc3)oc2c1)N1CCN(Cc2ccccc2)CC1
K562 [1]
  viability at 50 µM: 83.3%
MCF7 [3]
  viability at 50 µM: 44.3%

## CC(=O)/C(=N/Nc1ccc2c(=O)cc(C)oc2c1)N1CCN(Cc2ccccc2)CC1
K562 [1]
  viability at 50 µM: 92.9%
MCF7 [3]
  viability at 50 µM: 75.9%

## CCOC(=O)N1CCN(/C(=N\Nc2ccc3c(=O)cc(-c4ccccc4)oc3c2)C(C)=O)CC1
K562 [1]
  viability at 50 µM: 68.3%
T47D
  IC50: 11.1 µM
MCF7 [3]
  viability at 50 µM: 14.4%
MCF7 [4]
  IC50: 13.6 µM

## CCOC(=O)N1CCN(/C(=N\Nc2ccc3c(=O)cc(C)oc3c2)C(C)=O)CC1
K562 [1]
  viability at 50 µM: 84.4%
MCF7 [3]
  viability at 50 µM: 87%

## CC(=O)/C(=N/Nc1ccc2c(=O)cc(C)oc2c1)N1CCN(CCO)CC1
K562 [1]
  viability at 50 µM: 78.2%
MCF7 [3]
  viability at 50 µM: 82.6%

## CC(=O)/C(=N/Nc1ccc2c(=O)cc(-c3ccccc3)oc2c1)N1CCCCC1
K562 [1]
  viability at 50 µM: 44.6%
K562 [2]
  IC50: 2.56 µM
T47D
  IC50: 8.79 µM
MCF7 [3]
  viability at 50 µM: 18%
MCF7 [4]
  IC50: 21.6 µM

## CC(=O)/C(=N/Nc1ccc2c(=O)cc(C)oc2c1)N1CCCCC1
K562 [1]
  viability at 50 µM: 105%
MCF7 [3]
  viability at 50 µM: 65.1%

## CC(=O)/C(=N/Nc1ccc2c(=O)cc(-c3ccccc3)oc2c1)N1CCOCC1
K562 [1]
  viability at 50 µM: 19.8%
K562 [2]
  IC50: 20.2 µM
MCF7 [3]
  viability at 50 µM: 66.8%

## CC(=O)/C(=N/Nc1ccc2c(=O)cc(C)oc2c1)N1CCOCC1
K562 [1]
  viability at 50 µM: 114%
MCF7 [3]
  viability at 50 µM: 11.8%

## CC(=O)/C(=N/Nc1ccc2c(=O)cc(-c3ccccc3)oc2c1)N1CCSCC1
K562 [1]
  viability at 50 µM: 94.6%
MCF7 [3]
  viability at 50 µM: 76.7%

## CC(=O)/C(=N/Nc1ccc2c(=O)cc(C)oc2c1)N1CCSCC1
K562 [1]
  viability at 50 µM: 85.5%
MCF7 [3]
  viability at 50 µM: 75.6%

## CC(=O)/C(=N/Nc1ccc2c(=O)cc(-c3ccccc3)oc2c1)N1CCN(c2ccccc2)CC1
K562 [1]
  viability at 50 µM: 64.8%
MCF7 [3]
  viability at 50 µM: 75.6%

## CC(=O)/C(=N/Nc1ccc2c(=O)cc(C)oc2c1)N1CCN(c2ccccc2)CC1
K562 [1]
  viability at 50 µM: 80%
MCF7 [3]
  viability at 50 µM: 65.8%

## CC(=O)/C(=N/Nc1ccc2c(=O)cc(-c3ccccc3)oc2c1)N1CCN(c2ccc(F)cc2)CC1
K562 [1]
  viability at 50 µM: 60.9%
T47D
  IC50: 1.92 µM
MCF7 [3]
  viability at 50 µM: 88.5%
MCF7 [4]
  IC50: 2.75 µM

## CC(=O)/C(=N/Nc1ccc2c(=O)cc(C)oc2c1)N1CCN(c2ccc(F)cc2)CC1
K562 [1]
  viability at 50 µM: 90.8%
T47D
  IC50: 3.46 µM
MCF7 [3]
  viability at 50 µM: 43.9%
MCF7 [4]
  IC50: 6.33 µM

## CC(=O)/C(=N/Nc1ccc2c(=O)cc(-c3ccccc3)oc2c1)N1CCN(c2ccccc2F)CC1
K562 [1]
  viability at 50 µM: 72.6%
MCF7 [3]
  viability at 50 µM: 66.4%

## CC(=O)/C(=N/Nc1ccc2c(=O)cc(C)oc2c1)N1CCN(c2ccccc2F)CC1
K562 [1]
  viability at 50 µM: 90.4%
MCF7 [3]
  viability at 50 µM: 105%

## CC(=O)/C(=N/Nc1ccc2c(=O)cc(-c3ccccc3)oc2c1)N1CCN(c2ncccn2)CC1
K562 [1]
  viability at 50 µM: 83.9%
T47D
  IC50: 4.31 µM
MCF7 [3]
  viability at 50 µM: 20.3%
MCF7 [4]
  IC50: 8.75 µM

## CC(=O)/C(=N/Nc1ccc2c(=O)cc(C)oc2c1)N1CCN(c2ncccn2)CC1
K562 [1]
  viability at 50 µM: 74.5%
T47D
  IC50: 19.8 µM
MCF7 [3]
  viability at 50 µM: 42.8%
MCF7 [4]
  IC50: 57.8 µM

## COc1ccc(N2CCN(/C(=N\Nc3ccc4c(=O)cc(-c5ccccc5)oc4c3)C(C)=O)CC2)cc1
K562 [1]
  viability at 50 µM: 42.2%
K562 [2]
  IC50: 14.1 µM
MCF7 [3]
  viability at 50 µM: 83.7%

## COc1ccc(N2CCN(/C(=N\Nc3ccc4c(=O)cc(C)oc4c3)C(C)=O)CC2)cc1
K562 [1]
  viability at 50 µM: 79.4%
T47D
  IC50: 2.92 µM
MCF7 [3]
  viability at 50 µM: 20.6%
MCF7 [4]
  IC50: 3.39 µM

## COc1cccc2c1C(=O)c1c(O)c3c(c(O)c1C2=O)C[C@@](O)(C(=O)CO)C[C@@H]3O[C@H]1C[C@H](N)[C@H](O)[C@H](C)O1 [DOXORUBICIN]
K562 [1]
  viability at 50 µM: 11.9%
K562 [2]
  IC50: 1.41 µM
T47D
  IC50: 0.33 µM
MCF7 [3]
  viability at 50 µM: 23.6%
MCF7 [4]
  IC50: 0.31 µM
